{"source": "ChEMBL document CHEMBL3232870", "about": "“Discovery of 3-(4-methanesulfonylphenoxy)-N-[1-(2-methoxy-ethoxymethyl)-1H-pyrazol-3-yl]-5-(3-methylpyridin-2-yl)-benzamide as a novel glucokinase activator (GKA) for the treatment of type 2 diabetes mellitus” (Bioorg Med Chem, 2014)", "key": {"Salmonella typhimurium [1]": {"tested_on": "Salmonella typhimurium", "assay": "Genotoxicity in Salmonella typhimurium TA100 assessed as increase in number of revertants at 1.5 to 5000 ug/plate by Ames test in presence of S9 fraction", "assay_type": "toxicity, organism-based", "conditions": "salmonella enterica subsp. enterica serovar typhimurium; call rule not given here", "procedure,_shortened": "(§1)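 Ames reverse mutation test by direct plate incorporation in S. typhimurium TA98 and TA100, with or without Aroclor 1254-induced rat liver S9 mix. Compound in DMSO at 1.5–5000 µg/plate, plated in top agar, incubated 37 °C for about 50 h, then revertant colonies counted. Plates were checked for precipitation and cytotoxicity. A positive was a reproducible, dose-related increase in revertants of more than 2-fold.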"}, "Salmonella typhimurium [2]": {"tested_on": "Salmonella typhimurium", "assay": "Genotoxicity in Salmonella typhimurium TA100 assessed as increase in number of revertants at 1.5 to 5000 ug/plate by Ames test in absence of S9 fraction", "assay_type": "toxicity, organism-based", "conditions": "salmonella enterica subsp. enterica serovar typhimurium", "procedure,_shortened": "as §1"}, "Mus musculus [3]": {"tested_on": "Mus musculus", "assay": "Toxicity in fasting C57BL/J6 mouse assessed as glucose level at 50 mg/kg, po measured after 60 mins", "assay_type": "organism-based", "parameters": "dose 50 mg/kg, route oral", "conditions": "in vivo, 1 h", "procedure,_shortened": "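Eight-week-old male C57BL/6 mice were fasted 6 h with free access to water, then dosed orally with compound or 0.5% methylcellulose vehicle, with no glucose challenge. Blood glucose was followed up to 360 min, n = 6 per group.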"}, "Salmonella typhimurium [4]": {"tested_on": "Salmonella typhimurium", "assay": "Cytotoxicity in Salmonella typhimurium TA98 at 1.5 to 5000 ug/plate in absence of S9 fraction", "assay_type": "organism-based", "conditions": "salmonella enterica subsp. enterica serovar typhimurium", "procedure,_shortened": "as §1"}, "Salmonella typhimurium [5]": {"tested_on": "Salmonella typhimurium", "assay": "Cytotoxicity in Salmonella typhimurium TA100 at 1.5 to 5000 ug/plate in presence of S9 fraction", "assay_type": "organism-based", "conditions": "salmonella enterica subsp. enterica serovar typhimurium", "procedure,_shortened": "as §1"}, "[6]": {"assay": "Mean residence time in ICR mouse at 3 mg/kg, iv and 10 mg/kg, po", "assay_type": "ADME, organism-based", "conditions": "in vivo", "procedure,_shortened": "(§2)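 Male ICR mice and 7-week-old SD rats received a 3 mg/kg iv bolus or a 10 mg/kg oral gavage dose. Plasma was precipitated with 2 volumes of acetonitrile and analysed by HPLC. Parameters came from noncompartmental analysis.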"}, "[7]": {"assay": "Mean residence time in Sprague-Dawley rat at 3 mg/kg, iv and 10 mg/kg, po", "assay_type": "ADME, organism-based", "conditions": "in vivo", "procedure,_shortened": "as §2"}, "[8]": {"assay": "AUC in Sprague-Dawley rat at 3 mg/kg, iv and 10 mg/kg, po", "assay_type": "ADME, organism-based", "conditions": "plasma", "procedure,_shortened": "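Male ICR mice and 7-week-old SD rats received a 3 mg/kg intravenous bolus or a 10 mg/kg oral gavage dose. Plasma was deproteinized with acetonitrile (2 volumes) and compound measured by HPLC. Parameters came from noncompartmental analysis.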"}, "[9]": {"assay": "Tmax in Sprague-Dawley rat at 3 mg/kg, iv and 10 mg/kg, po", "assay_type": "ADME, organism-based", "conditions": "in vivo", "procedure,_shortened": "as §2"}, "[10]": {"assay": "Oral bioavailability in ICR mouse at 10 mg/kg", "assay_type": "ADME, organism-based", "conditions": "in vivo", "procedure,_shortened": "as §2"}, "[11]": {"assay": "Cmax in male Sprague-Dawley rat at 250 mg/kg, po measured on day 14", "assay_type": "ADME, organism-based", "parameters": "dose 250 mg/kg, route oral", "conditions": "in vivo", "procedure,_shortened": "(§3)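 Sprague–Dawley rats, 5 weeks old at arrival, both sexes. Given the compound by oral gavage once daily for 14 days at 0, 250, 500 or 1000 mg/kg/day, with 0.5% methylcellulose as vehicle. Toxicokinetic parameters were determined on Day 1 and Day 14.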"}, "[12]": {"assay": "Cmax in female Sprague-Dawley rat at 250 mg/kg, po measured on day 14", "assay_type": "ADME, organism-based", "parameters": "dose 250 mg/kg, route oral", "conditions": "in vivo", "procedure,_shortened": "as §3"}, "[13]": {"assay": "Cmax in female Sprague-Dawley rat at 500 mg/kg, po measured on day 14", "assay_type": "ADME, organism-based", "parameters": "dose 500 mg/kg, route oral", "conditions": "in vivo", "procedure,_shortened": "as §3"}, "[14]": {"assay": "Tmax in female Sprague-Dawley rat at 500 mg/kg, po measured on day 1", "assay_type": "ADME, organism-based", "parameters": "dose 500 mg/kg, route oral", "conditions": "in vivo", "procedure,_shortened": "(§4)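 Sprague–Dawley rats of both sexes, 5 weeks old at arrival, received daily oral gavage at 0, 250, 500 or 1000 mg/kg/day for 14 days. Vehicle was 0.5% methylcellulose at 10 mL/kg. Toxicokinetics were taken on Day 1 and Day 14. Necropsy was by Day 15. Testis was fixed in modified Davidson's fixative, paraffin-sectioned and H&E-stained, with histopathology on control and high-dose groups only.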"}, "[15]": {"assay": "Tmax in female Sprague-Dawley rat at 1000 mg/kg, po measured on day 1", "assay_type": "ADME, organism-based", "parameters": "dose 1000 mg/kg, route oral", "conditions": "in vivo", "procedure,_shortened": "as §4"}, "[16]": {"assay": "Tmax in female Sprague-Dawley rat at 1000 mg/kg, po measured on day 14", "assay_type": "ADME, organism-based", "parameters": "dose 1000 mg/kg, route oral", "conditions": "in vivo", "procedure,_shortened": "as §4"}, "[17]": {"assay": "AUC (0 to t) in male Sprague-Dawley rat at 500 mg/kg, po measured on day 14", "assay_type": "ADME, organism-based", "parameters": "dose 500 mg/kg, route oral", "conditions": "plasma", "procedure,_shortened": "as §3"}, "[18]": {"assay": "AUC (0 to t) in male Sprague-Dawley rat at 1000 mg/kg, po measured on day 1", "assay_type": "ADME, organism-based", "parameters": "dose 1000 mg/kg, route oral", "conditions": "plasma", "procedure,_shortened": "as §3"}, "[19]": {"assay": "AUC (0 to t) in female Sprague-Dawley rat at 250 mg/kg, po measured on day 1", "assay_type": "ADME, organism-based", "parameters": "dose 250 mg/kg, route oral", "conditions": "plasma", "procedure,_shortened": "as §3"}, "[20]": {"assay": "AUC (0 to t) in female Sprague-Dawley rat at 1000 mg/kg, po measured on day 1", "assay_type": "ADME, organism-based", "parameters": "dose 1000 mg/kg, route oral", "conditions": "plasma", "procedure,_shortened": "as §3"}, "[21]": {"assay": "AUC (0 to t) in female Sprague-Dawley rat at 1000 mg/kg, po measured on day 14", "assay_type": "ADME, organism-based", "parameters": "dose 1000 mg/kg, route oral", "conditions": "plasma", "procedure,_shortened": "as §3"}, "Rattus norvegicus": {"tested_on": "Rattus norvegicus", "assay": "Toxicity in Sprague-Dawley rat assessed as multinucleated giant cells in testis at 250 to 1000 mg/kg, po by hematoxylin and eosin staining-based microscopy", "assay_type": "organism-based", "parameters": "dose 250-1000 mg/kg, route oral", "conditions": "in vivo", "procedure,_shortened": "as §4"}, "Canis familiaris": {"tested_on": "Canis familiaris", "assay": "Toxicity in Beagle dog assessed as testicular effect administered repeated dose level of 1000 mg/kg/day, po administered on days 3, 6 and 8 by hematoxylin and eosin staining-based microscopy", "assay_type": "organism-based, Canis lupus familiaris", "parameters": "route oral", "conditions": "in vivo", "procedure,_shortened": "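Dogs received escalating oral doses of 100, 300 and 1000 mg/kg/day over 8 days (Days 3, 6 and 8 for each dose). Vehicle was 0.5% methylcellulose at 5 mL/kg. Two animals were necropsied at termination, and testes were fixed in modified Davidson's fixative, paraffin-embedded, H&E-stained and examined microscopically.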"}, "[22]": {"assay": "Metabolic stability in mouse liver microsomes assessed as compound remaining after 1 hr relative to control", "assay_type": "ADME", "conditions": "read-out: Stability", "procedure,_shortened": "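Liver microsomes from mouse, dog or human were incubated with compound for 1 h, and the percentage of compound remaining was determined.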"}, "Mus musculus [23]": {"tested_on": "Mus musculus", "assay": "Antidiabetic activity in glucose-treated C57BL/J6 db/db mouse assessed as reduction of glucose AUC at 50 mg/kg, po preincubated for 30 mins followed by glucose challenge measured after 30 to 180 mins by oral glucose tolerance test relative to control", "assay_type": "functional", "parameters": "scale not given: the % may be the effect or the level left", "conditions": "in the assay text read “C57BL/J6 mouse” for “C57BL/J6 db/db mouse”", "procedure,_shortened": "(§5)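 Oral glucose tolerance test. Mice: eight-week-old male C57BL/6 or ten-week-old male C57BLKS/J db/db, fasted overnight with water. Compound or 0.5% methylcellulose vehicle given orally, then an oral 2 g/kg glucose challenge 30 min later. Tail-tip blood glucose was read just before and at 30, 60, 90, 120 and 180 min. AUC was calculated from the time–glucose curve; n = 6.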"}, "Mus musculus [24]": {"tested_on": "Mus musculus", "assay": "Antidiabetic activity in glucose-treated C57BL/J6 db/db mouse assessed as reduction of glucose AUC at 30 to 100 mg/kg, po administered for 2 weeks preincubated for 30 mins followed by glucose challenge measured after 30 to 180 mins by oral glucose tolerance test relative to control", "assay_type": "functional", "parameters": "scale not given: the % may be the effect or the level left", "procedure,_shortened": "as §5"}, "Cytochrome P450 3A4": {"molecular_target": "Cytochrome P450 3A4 (Homo sapiens, UniProt P08684)", "sequence (P08684 whole entry)": "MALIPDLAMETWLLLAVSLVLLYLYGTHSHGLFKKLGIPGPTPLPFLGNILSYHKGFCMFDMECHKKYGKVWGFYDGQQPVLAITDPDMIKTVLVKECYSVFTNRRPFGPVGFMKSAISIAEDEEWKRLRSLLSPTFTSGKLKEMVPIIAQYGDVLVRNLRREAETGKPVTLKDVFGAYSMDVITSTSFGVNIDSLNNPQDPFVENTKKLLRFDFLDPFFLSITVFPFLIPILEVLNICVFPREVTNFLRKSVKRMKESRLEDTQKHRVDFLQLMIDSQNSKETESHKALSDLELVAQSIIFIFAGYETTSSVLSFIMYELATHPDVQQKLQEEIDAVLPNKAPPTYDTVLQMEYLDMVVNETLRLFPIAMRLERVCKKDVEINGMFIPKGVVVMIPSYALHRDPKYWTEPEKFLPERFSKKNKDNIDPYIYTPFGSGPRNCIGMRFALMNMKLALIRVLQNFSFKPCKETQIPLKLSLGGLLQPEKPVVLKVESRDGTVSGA", "assay": "Induction of CYP3A4 in human liver microsomes up to 25 to 50 uM", "assay_type": "ADME"}, "[25]": {"assay": "Aqueous solubility of the compound in phosphate buffer at pH 7.4", "assay_type": "physicochemical"}, "Mus musculus [26]": {"tested_on": "Mus musculus", "assay": "Toxicity in C57BL/J6 mouse assessed as hypoglycemia at 150 mg/kg, po", "conditions": "in vivo"}, "Mus musculus [27]": {"tested_on": "Mus musculus", "assay": "Toxicity in C57BL/J6 db/db mouse assessed as effect on serum lipids at 30 to 100 mg/kg, po", "conditions": "in vivo"}}}
{"smiles": "COCCOCn1ccc(NC(=O)c2cc(Oc3ccc(S(C)(=O)=O)cc3)cc(-c3ncccc3C)c2)n1", "values": [{"measurement": "Activity", "setting": "Salmonella typhimurium [1]", "result": "Non-toxic"}, {"measurement": "Activity", "setting": "Salmonella typhimurium [2]", "result": "Non-toxic"}, {"measurement": "Activity", "setting": "Mus musculus [3]", "result": "> 60", "unit": "mg/dL"}, {"measurement": "Activity", "setting": "Salmonella typhimurium [4]", "result": "Non-toxic"}, {"measurement": "Activity", "setting": "Salmonella typhimurium [5]", "result": "Non-toxic"}, {"measurement": "MRT", "setting": "[6]", "result": 55.2, "unit": "min"}, {"measurement": "MRT", "setting": "[7]", "result": 22.2, "unit": "min"}, {"measurement": "AUC", "setting": "[8]", "result": 3800, "unit": "ng·h/mL"}, {"measurement": "Tmax", "setting": "[9]", "result": 25.2, "unit": "min"}, {"measurement": "bioavailability", "setting": "[10]", "result": 24, "unit": "%"}, {"measurement": "Cmax", "setting": "[11]", "result": 1820, "unit": "ng/mL"}, {"measurement": "Cmax", "setting": "[12]", "result": 5200, "unit": "ng/mL"}, {"measurement": "Cmax", "setting": "[13]", "result": 3920, "unit": "ng/mL"}, {"measurement": "Tmax", "setting": "[14]", "result": 3.3, "unit": "h"}, {"measurement": "Tmax", "setting": "[15]", "result": 2.7, "unit": "h"}, {"measurement": "Tmax", "setting": "[16]", "result": 2.7, "unit": "h"}, {"measurement": "AUC(0-t)", "setting": "[17]", "result": 13600, "unit": "ng·h/mL"}, {"measurement": "AUC(0-t)", "setting": "[18]", "result": 35400, "unit": "ng·h/mL"}, {"measurement": "AUC(0-t)", "setting": "[19]", "result": 13700, "unit": "ng·h/mL"}, {"measurement": "AUC(0-t)", "setting": "[20]", "result": 29200, "unit": "ng·h/mL"}, {"measurement": "AUC(0-t)", "setting": "[21]", "result": 24000, "unit": "ng·h/mL"}, {"measurement": "Activity", "setting": "Rattus norvegicus", "result": "Non-toxic"}, {"measurement": "Activity", "setting": "Canis familiaris", "result": "Non-toxic"}, {"measurement": "remaining at 1 h", "setting": "[22]", "result": "> 60", "unit": "%"}, {"measurement": "Activity", "setting": "Mus musculus [23]", "result": 32.3, "unit": "%"}, {"measurement": "Activity", "setting": "Mus musculus [24]", "result": 39.8, "unit": "%"}, {"measurement": "Activity", "setting": "Cytochrome P450 3A4", "result": "Not Active"}, {"measurement": "solubility", "setting": "[25]", "result": 122, "unit": "µM"}, {"measurement": "Activity", "setting": "Mus musculus [26]", "result": "Non-toxic"}, {"measurement": "Activity", "setting": "Mus musculus [27]", "result": "Non-toxic"}]}
